Test results taken from ChEMBL document CHEMBL5247575 (J Med Chem, 2018).

Each molecule was assayed on Acinetobacter baumannii (assay: Synergistic antibacterial activity against Acinetobacter baumannii PR476 producing OXA-24/40 assessed as cefepime MIC at 8 ug/ml by broth microdilution method). Conditions: dose 8 µg/ml.
Format: functional
`N#C[C@@H]1CC[C@@H]2CN1C(=O)N2OS(=O)(=O)[O-].[Na+]` gave an MIC of 2 µg/mL.

What follows are molecules tested on Klebsiella pneumoniae (assay: Synergistic antibacterial activity against Klebsiella pneumoniae 11978 producing OXA-48 assessed as cefepime MIC at 8 ug/ml by broth microdilution method). Conditions: dose 8 µg/ml.
Format: functional
Procedure, shortened: (§1)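 Broth microdilution per CLSI guidelines, using custom frozen panels. […] Each partner drug was also tested alone. MICs were run in triplicate and the modal value is reported.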
With `N#C[C@@H]1CC[C@@H]2CN1C(=O)N2OS(=O)(=O)[O-].[Na+]` the MIC was 0.5 µg/mL.

The molecules below were run on Acinetobacter baumannii (assay: Synergistic antibacterial activity against ADC deleted Acinetobacter baumannii transfected with pWH1266 producing OXA-24/40 assessed as cefepime MIC at 8 ug/ml by broth microdilution method). Conditions: dose 8 µg/ml.
Format: functional
With `N#C[C@@H]1CC[C@@H]2CN1C(=O)N2OS(=O)(=O)[O-].[Na+]` the MIC was 16 µg/mL.

Each molecule was assayed on Acinetobacter baumannii (assay: Synergistic antibacterial activity against ADC deleted Acinetobacter baumannii transfected with pWH1266 OXA-23 assessed as cefepime MIC at 4 ug/ml by broth microdilution method). Conditions: dose 4 µg/ml.
Format: functional
`N#C[C@@H]1CC[C@@H]2CN1C(=O)N2OS(=O)(=O)[O-].[Na+]` gave an MIC of 2 µg/mL.

Each molecule was assayed on Klebsiella pneumoniae (assay: Synergistic antibacterial activity against Klebsiella pneumoniae 977/1916 producing KPC-3 assessed as meropenem MIC at 8 ug/ml by broth microdilution method). Conditions: dose 8 µg/ml.
Format: functional
For `N#C[C@@H]1CC[C@@H]2CN1C(=O)N2OS(=O)(=O)[O-].[Na+]`, the MIC was ≤ 0.12 µg/mL.

What follows are molecules tested on Acinetobacter baumannii (assay: Synergistic antibacterial activity against Acinetobacter baumannii PR448 producing OXA-23 assessed as meropenem MIC at 8 ug/ml by broth microdilution method). Conditions: dose 8 µg/ml.
Format: functional
Work on `N#C[C@@H]1CC[C@@H]2CN1C(=O)N2OS(=O)(=O)[O-].[Na+]` yielded an MIC of 1 µg/mL.

The molecules below were run on Klebsiella pneumoniae (assay: Synergistic antibacterial activity against Klebsiella pneumoniae 977/1916 producing KPC-3 assessed as cefepime MIC at 8 ug/ml by broth microdilution method). Conditions: dose 8 µg/ml.
Format: functional
With `N#C[C@@H]1CC[C@@H]2CN1C(=O)N2OS(=O)(=O)[O-].[Na+]` the MIC was ≤ 0.12 µg/mL.

These molecules were tested on Klebsiella pneumoniae (assay: Synergistic antibacterial activity against Klebsiella pneumoniae 972/1910 producing KPC-3 assessed as cefepime MIC at 4 ug/ml by broth microdilution method). Conditions: dose 4 µg/ml.
Format: functional
Work on `N#C[C@@H]1CC[C@@H]2CN1C(=O)N2OS(=O)(=O)[O-].[Na+]` yielded an MIC of 0.25 µg/mL.

What follows are molecules tested on Klebsiella pneumoniae (assay: Synergistic antibacterial activity against Klebsiella pneumoniae jefferson 1773 producing OXA-181 assessed as cefepime MIC at 8 ug/ml by broth microdilution method). Conditions: dose 8 µg/ml.
Format: functional
With `N#C[C@@H]1CC[C@@H]2CN1C(=O)N2OS(=O)(=O)[O-].[Na+]` the MIC was 1 µg/mL.

What follows are molecules tested on Klebsiella pneumoniae (assay: Synergistic antibacterial activity against Klebsiella pneumoniae CAV 1636 producing OXA-181 assessed as cefepime MIC at 8 ug/ml by broth microdilution method). Conditions: dose 8 µg/ml.
Format: functional
`N#C[C@@H]1CC[C@@H]2CN1C(=O)N2OS(=O)(=O)[O-].[Na+]` gave an MIC of 0.5 µg/mL.

These molecules were tested on Bacteria (assay: Inhibition of bacteria ADC-7 assessed as Koff rate using nitrocefin as substrate incubated for 30 mins). Conditions: not given.
For `N#C[C@@H]1CC[C@@H]2CN1C(=O)N2OS(=O)(=O)[O-].[Na+]`, the K was 1 10^-3/s.

The molecules below were run on Escherichia coli (assay: Synergistic antibacterial activity against Escherichia coli DH10B transfected with pBR322-catI-KPC-2 assessed as cefepime MIC at 4 ug/ml by broth microdilution method). Conditions: dose 4 µg/ml.
Format: functional
Procedure, shortened: as §1
In the case of `N#C[C@@H]1CC[C@@H]2CN1C(=O)N2OS(=O)(=O)[O-].[Na+]`, the MIC is reported as ≤ 0.12 µg/mL.

What follows are molecules tested on Pseudomonas aeruginosa (assay: Synergistic antibacterial activity against Pseudomonas aeruginosa 795 assessed as cefepime MIC at 4 ug/ml by broth microdilution method). Conditions: dose 4 µg/ml.
Format: functional
For `N#C[C@@H]1CC[C@@H]2CN1C(=O)N2OS(=O)(=O)[O-].[Na+]`, the MIC was > 16 µg/mL.

Each molecule was assayed on Acinetobacter baumannii (assay: Synergistic antibacterial activity against Acinetobacter baumannii PR359 producing OXA-23 assessed as meropenem MIC at 8 ug/ml by broth microdilution method). Conditions: dose 8 µg/ml.
Format: functional
Procedure, shortened: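 Broth microdilution per CLSI guidelines in frozen panels. Test compound held at fixed 8 mg/L while the partner β-lactam concentration was increased. Run in triplicate; modal MIC reported.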
With `N#C[C@@H]1CC[C@@H]2CN1C(=O)N2OS(=O)(=O)[O-].[Na+]` the MIC was 4 µg/mL.

What follows are molecules tested on Klebsiella pneumoniae (assay: Synergistic antibacterial activity against Klebsiella pneumoniae 1354/2241 producing KPC-3 assessed as cefepime MIC at 8 ug/ml by broth microdilution method). Conditions: dose 8 µg/ml.
Format: functional
Procedure, shortened: as §1
`N#C[C@@H]1CC[C@@H]2CN1C(=O)N2OS(=O)(=O)[O-].[Na+]` was tested, and the MIC was ≤ 0.12 µg/mL.

What follows are molecules tested on Pseudomonas aeruginosa (assay: Synergistic antibacterial activity against Pseudomonas aeruginosa 839 assessed as cefepime MIC at 4 ug/ml by broth microdilution method). Conditions: dose 4 µg/ml.
Format: functional
Molecule `N#C[C@@H]1CC[C@@H]2CN1C(=O)N2OS(=O)(=O)[O-].[Na+]` has an MIC of 8 µg/mL.

These molecules were tested on Escherichia coli (assay: Synergistic antibacterial activity against Escherichia coli DH10B transfected with pBC SK (-) OXA-48 assessed as meropenem MIC at 8 ug/ml by broth microdilution method). Conditions: dose 8 µg/ml.
Format: functional
Procedure, shortened: as §1
For `N#C[C@@H]1CC[C@@H]2CN1C(=O)N2OS(=O)(=O)[O-].[Na+]`, the MIC was ≤ 0.12 µg/mL.

The molecules below were run on Escherichia coli (assay: Synergistic antibacterial activity against Escherichia coli DH10B transfected with pBC SK (-) KPC-3 assessed as meropenem MIC at 4 ug/ml by broth microdilution method). Conditions: dose 4 µg/ml.
Format: functional
In the case of `N#C[C@@H]1CC[C@@H]2CN1C(=O)N2OS(=O)(=O)[O-].[Na+]`, the MIC is reported as ≤ 0.12 µg/mL.

The molecules below were run on Acinetobacter baumannii (assay: Synergistic antibacterial activity against ADC deleted Acinetobacter baumannii assessed as cefepime MIC at 4 ug/ml by broth microdilution method). Conditions: dose 4 µg/ml.
Format: functional
With `N#C[C@@H]1CC[C@@H]2CN1C(=O)N2OS(=O)(=O)[O-].[Na+]` the MIC was 0.5 µg/mL.

These molecules were tested on Klebsiella pneumoniae (assay: Synergistic antibacterial activity against Klebsiella pneumoniae jefferson 1773 producing OXA-181 assessed as meropenem MIC at 8 ug/ml by broth microdilution method). Conditions: dose 8 µg/ml.
Format: functional
`N#C[C@@H]1CC[C@@H]2CN1C(=O)N2OS(=O)(=O)[O-].[Na+]` showed an MIC of 0.25 µg/mL.

Each molecule was assayed on Klebsiella pneumoniae (assay: Synergistic antibacterial activity against Klebsiella pneumoniae 901/1860 producing KPC-3 assessed as meropenem MIC at 4 ug/ml by broth microdilution method). Conditions: dose 4 µg/ml.
Format: functional
With `N#C[C@@H]1CC[C@@H]2CN1C(=O)N2OS(=O)(=O)[O-].[Na+]` the MIC was ≤ 0.12 µg/mL.

Each molecule was assayed on Acinetobacter baumannii (assay: Synergistic antibacterial activity against Acinetobacter baumannii PR319 producing OXA-23/24/40 assessed as meropenem MIC at 8 ug/ml by broth microdilution method). Conditions: dose 8 µg/ml.
Format: functional
`N#C[C@@H]1CC[C@@H]2CN1C(=O)N2OS(=O)(=O)[O-].[Na+]` was tested, and the MIC was > 16 µg/mL.

Each molecule was assayed on Klebsiella pneumoniae (assay: Synergistic antibacterial activity against Klebsiella pneumoniae 1108/1989 producing KPC-3 assessed as cefepime MIC at 4 ug/ml by broth microdilution method). Conditions: dose 4 µg/ml.
Format: functional
Procedure, shortened: as §1
`N#C[C@@H]1CC[C@@H]2CN1C(=O)N2OS(=O)(=O)[O-].[Na+]` showed an MIC of 0.25 µg/mL.

What follows are molecules tested on Klebsiella pneumoniae (assay: Synergistic antibacterial activity against Klebsiella pneumoniae CAV 1543 producing OXA-48 assessed as meropenem MIC at 8 ug/ml by broth microdilution method). Conditions: dose 8 µg/ml.
Format: functional
With `N#C[C@@H]1CC[C@@H]2CN1C(=O)N2OS(=O)(=O)[O-].[Na+]` the MIC was ≤ 0.12 µg/mL.

The molecules below were run on Escherichia coli (assay: Antibacterial activity against Escherichia coli DH10B by broth microdilution method). Conditions: not given.
Format: functional
For `N#C[C@@H]1CC[C@@H]2CN1C(=O)N2OS(=O)(=O)[O-].[Na+]`, the MIC was > 16 µg/mL.

The molecules below were run on Acinetobacter baumannii (assay: Synergistic antibacterial activity against Acinetobacter baumannii PR363 producing OXA-23 assessed as meropenem MIC at 4 ug/ml by broth microdilution method). Conditions: dose 4 µg/ml.
Format: functional
For `N#C[C@@H]1CC[C@@H]2CN1C(=O)N2OS(=O)(=O)[O-].[Na+]`, the MIC was 4 µg/mL.

The molecules below were run on Klebsiella pneumoniae (assay: Synergistic antibacterial activity against Klebsiella pneumoniae 440/1360 producing KPC-2 assessed as cefepime MIC at 8 ug/ml by broth microdilution method). Conditions: dose 8 µg/ml.
Format: functional
Procedure, shortened: as §1
`N#C[C@@H]1CC[C@@H]2CN1C(=O)N2OS(=O)(=O)[O-].[Na+]` was tested, and the MIC was 0.25 µg/mL.

Each molecule was assayed on Klebsiella pneumoniae (assay: Synergistic antibacterial activity against Klebsiella pneumoniae 660/1568 producing KPC-3 assessed as meropenem MIC at 8 ug/ml by broth microdilution method). Conditions: dose 8 µg/ml.
Format: functional
Procedure, shortened: as §1
In the case of `N#C[C@@H]1CC[C@@H]2CN1C(=O)N2OS(=O)(=O)[O-].[Na+]`, the MIC is reported as ≤ 0.12 µg/mL.

Each molecule was assayed on Klebsiella pneumoniae (assay: Synergistic antibacterial activity against Klebsiella pneumoniae 729/1679 producing KPC-3 assessed as meropenem MIC at 8 ug/ml by broth microdilution method). Conditions: dose 8 µg/ml.
Format: functional
Procedure, shortened: as §1
With `N#C[C@@H]1CC[C@@H]2CN1C(=O)N2OS(=O)(=O)[O-].[Na+]` the MIC was ≤ 0.12 µg/mL.

The molecules below were run on Escherichia coli (assay: Antibacterial activity against Escherichia coli DH10B transfected with pBC SK (-) PDC-3 by broth microdilution method). Conditions: not given.
Format: functional
`N#C[C@@H]1CC[C@@H]2CN1C(=O)N2OS(=O)(=O)[O-].[Na+]` was tested, and the MIC was > 16 µg/mL.

These molecules were tested on Escherichia coli (assay: Synergistic antibacterial activity against Escherichia coli DH10B transfected with pBC SK (-) PDC-3 assessed as meropenem MIC at 8 ug/ml by broth microdilution method). Conditions: dose 8 µg/ml.
Format: functional
Procedure, shortened: as §1
`N#C[C@@H]1CC[C@@H]2CN1C(=O)N2OS(=O)(=O)[O-].[Na+]` was tested, and the MIC was ≤ 0.12 µg/mL.

These molecules were tested on Acinetobacter baumannii (assay: Synergistic antibacterial activity against Acinetobacter baumannii PR476 producing OXA-24/40 assessed as meropenem MIC at 4 ug/ml by broth microdilution method). Conditions: dose 4 µg/ml.
Format: functional
With `N#C[C@@H]1CC[C@@H]2CN1C(=O)N2OS(=O)(=O)[O-].[Na+]` the MIC was 0.25 µg/mL.

These molecules were tested on Klebsiella pneumoniae (assay: Synergistic antibacterial activity against Klebsiella pneumoniae 1084/1957 producing KPC-3 assessed as cefepime MIC at 4 ug/ml by broth microdilution method). Conditions: dose 4 µg/ml.
Format: functional
Procedure, shortened: as §1
In the case of `N#C[C@@H]1CC[C@@H]2CN1C(=O)N2OS(=O)(=O)[O-].[Na+]`, the MIC is reported as ≤ 0.12 µg/mL.

The molecules below were run on Acinetobacter baumannii (assay: Synergistic antibacterial activity against Acinetobacter baumannii PR420 producing OXA-23/24/40 assessed as meropenem MIC at 4 ug/ml by broth microdilution method). Conditions: dose 4 µg/ml.
Format: functional
In the case of `N#C[C@@H]1CC[C@@H]2CN1C(=O)N2OS(=O)(=O)[O-].[Na+]`, the MIC is reported as 16 µg/mL.

Each molecule was assayed on Escherichia coli (assay: Synergistic antibacterial activity against Escherichia coli DH10B transfected with pBC SK (-) KPC-3 assessed as meropenem MIC at 8 ug/ml by broth microdilution method). Conditions: dose 8 µg/ml.
Format: functional
With `N#C[C@@H]1CC[C@@H]2CN1C(=O)N2OS(=O)(=O)[O-].[Na+]` the MIC was ≤ 0.12 µg/mL.

The molecules below were run on Klebsiella pneumoniae (assay: Synergistic antibacterial activity against Klebsiella pneumoniae 972/1910 producing KPC-3 assessed as meropenem MIC at 8 ug/ml by broth microdilution method). Conditions: dose 8 µg/ml.
Format: functional
With `N#C[C@@H]1CC[C@@H]2CN1C(=O)N2OS(=O)(=O)[O-].[Na+]` the MIC was ≤ 0.12 µg/mL.

These molecules were tested on Klebsiella pneumoniae (assay: Synergistic antibacterial activity against Klebsiella pneumoniae 11978 producing OXA-48 assessed as meropenem MIC at 8 ug/ml by broth microdilution method). Conditions: dose 8 µg/ml.
Format: functional
Procedure, shortened: as §1
In the case of `N#C[C@@H]1CC[C@@H]2CN1C(=O)N2OS(=O)(=O)[O-].[Na+]`, the MIC is reported as ≤ 0.12 µg/mL.
